Among all 360,000 compounds or so, about 740 (0.21%) were called active. The entries come from a sample that favours actives as a whole. Values without a mark were called inactive.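 The calls were made as follows: active = mean lysis activity across replicates of at least 80%, whatever share of replicates individually reach that level; inactive = mean lysis activity below 80%.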
test: fungicidal lysis via adenylate kinase leakage – AK release luminescence, single concentration, primary screen (AID 651654); details: C. neoformans lysis, 4 h, at 15 µM, hits give high values, normalised: neutral wells 0, clomiphene wells 100
Summary of the method: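 Assay system: C. neoformans cells. Amount: yeast cell density of 5 × 10^6 cells/mL. Technique: AK luminescence. Buffer or medium: YPD. Times: static 4 h at 37 °C with compound, 1 h detection. Dosing: single-point compound dose. Read-out: lysis from increased AK signal.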

| SMILES | lysis activity |
| --- | --- |
| CO[C@@H]1CN(C)C(=O)c2cc(NC(=O)C3CC3)ccc2OC[C@@H](C)N(Cc2ccc(F)cc2)C[C@@H]1C | 1.45% |
| O=C(C1CCC1)N1CCCCN2[C@H](CO)[C@H](c3ccc(-c4cccc(F)c4)cc3)[C@H]2C1 | 4.53% |
| Cc1noc(C)c1S(=O)(=O)Nc1ccc2c(c1)C(=O)N([C@@H](C)CO)C[C@H](C)[C@H](CN(C)CC1CCCCC1)OCCCC[C@H](C)O2 | 1.9% |
| CC(C)C#Cc1ccc2c(c1)O[C@H](CN(C)Cc1ccccc1)[C@H](C)CN([C@@H](C)CO)S2(=O)=O | 14.5% |
| C[C@H](CO)N1C[C@H](C)[C@@H](CN(C)C(=O)c2ccncc2)Oc2ncc(-c3ccncc3)cc2C1=O | -2.74% |
| COc1ccc(S(=O)(=O)N(C)C[C@H]2Oc3ccc(NC(=O)Nc4c(C)noc4C)cc3C(=O)N([C@H](C)CO)C[C@H]2C)cc1 | -3.44% |
| C[C@H]1CN([C@@H](C)CO)C(=O)c2cccc(NC(=O)Nc3ccccc3)c2O[C@@H]1CN(C)S(=O)(=O)c1ccc(F)cc1 | -1.52% |
| C[C@@H]1CN([C@@H](C)CO)C(=O)c2cc(NS(=O)(=O)c3cn(C)cn3)ccc2O[C@@H](C)CCCCO[C@H]1CN(C)S(=O)(=O)c1cn(C)cn1 | 1.43% |
| CO[C@H]1CN(C)C(=O)c2ccc(NC(=O)Cc3ccccc3)cc2OC[C@@H](C)N(C(C)=O)C[C@H]1C | 69.9% |
| COc1cccc(S(=O)(=O)Nc2ccc3c(c2)[C@H]2C[C@H](CC(=O)O)O[C@H](CO)[C@H]2O3)c1 | -0.106% |
| COc1cccc(S(=O)(=O)N(C)C[C@@H]2Oc3ncc(-c4cccc(C(=O)N(C)C)c4)cc3C(=O)N([C@H](C)CO)C[C@@H]2C)c1 | 2.06% |
| C[C@@H]1CN([C@H](C)CO)C(=O)c2cc(C#CC3CCCC3)cnc2O[C@H]1CN(C)S(C)(=O)=O | -1.11% |
| CN1CCN(C(=O)c2cc3c(c(-c4cccc(-c5ccc(C(=O)N(C)C)cc5)c4)n2)[C@@H](CCO)N([S@](=O)C(C)(C)C)C3)CC1 | -8.88% |
| CCCN(C)C[C@H]1OCCCC[C@H](C)Oc2ccc(NS(=O)(=O)c3ccc(C)cc3)cc2C(=O)N([C@@H](C)CO)C[C@H]1C | -0.143% |
| C[C@H]1CN([C@@H](C)CO)C(=O)c2cc(NC(=O)Nc3ccc4c(c3)OCO4)ccc2O[C@@H]1CN(C)CC1CCCCC1 | 81.3% (active) |
| CCCNC(=O)N1[C@H](CNC(=O)c2cccc(F)c2)[C@H](c2ccccc2)[C@@H]1CO | -0.391% |
| O=C(C[C@@H]1CC[C@@H]2[C@H](COC[C@H](O)CN2Cc2cccc(-c3ccncc3)c2)O1)N1CCOCC1 | -0.0585% |
| C[C@@H](NC(=O)C[C@H]1C=C[C@@H](NC(=O)CN2CCOCC2)[C@@H](CO)O1)c1ccccc1 | 18.8% |
| O=C(C[C@@H]1CC[C@H](NC(=O)Nc2ccc(F)cc2)[C@H](CO)O1)NCc1ccccn1 | -0.684% |
| Cc1cc(C(=O)Nc2ccc3c(c2)C(=O)N(C)[C@@H]2CC[C@H](CC(=O)NC4CCCC4)O[C@@H]2CO3)no1 | 3.44% |
| C[C@H](CO)N1C[C@H](C)[C@@H](CN(C)Cc2ccc(Oc3ccccc3)cc2)Oc2cc(-c3ccncc3)ccc2S1(=O)=O | -0.269% |
| C[C@@H]1CN([C@H](C)CO)C(=O)Cc2cc(NC(=O)Nc3cccc4ccccc34)ccc2O[C@@H]1CN(C)Cc1ccc(C(F)(F)F)cc1 | 0.378% |
| C[C@H](NC(=O)C[C@@H]1CC[C@@H](NC(=O)Cc2ccccn2)[C@@H](CO)O1)c1ccccc1 | 0.182% |
| CC(C)NC(=O)N(C)C[C@H]1Oc2cc(-c3cncnc3)ccc2S(=O)(=O)N([C@@H](C)CO)C[C@H]1C | -2.43% |

| SMILES | lysis activity |
| --- | --- |
| O=C(Nc1ccccc1)c1cc2ccccc2[nH]1 | -9.41% |
| C[C@H]1CN([C@@H](C)CO)C(=O)c2cc(NS(=O)(=O)c3cn(C)cn3)ccc2O[C@H]1CN(C)CC1CCCCC1 | -5.59% |
| Cc1noc(C)c1NC(=O)Nc1ccc2c(c1)CC(=O)N([C@@H](C)CO)C[C@H](C)[C@@H](CN(C)CC1CCCCC1)O2 | 4.38% |
| Cc1ccc(OCC(=O)Nc2ccc(C(=O)O)cc2NC(=O)COc2ccc(C)c(C)c2)cc1C | -1.83% |
| COCC(=O)N(C)C[C@H]1Oc2cc(C#C[C@@H](C)O)ccc2S(=O)(=O)N([C@H](C)CO)C[C@H]1C | 9.52% |
| CO[C@@H]1CN(C)C(=O)c2ccc(NC(=O)Nc3c(C)noc3C)cc2OC[C@@H](C)NC[C@H]1C | -0.469% |
| O=C(Nc1ccc(F)cc1)N1C[C@@H]2[C@H](c3ccccc31)[C@H](CO)N2Cc1ccccc1 | -1.33% |
| O=C(C[C@H]1CC[C@H]2[C@@H](COC[C@H](O)CN2C(=O)Nc2ccc(Cl)cc2)O1)NCC1CC1 | -8.94% |
| C[C@H]1CN([C@@H](C)CO)C(=O)c2cccc(NC(=O)Nc3ccccc3)c2O[C@@H]1CN(C)S(C)(=O)=O | 0.333% |
| CC(=O)N(C)C[C@@H]1Oc2cc(-c3cncnc3)ccc2S(=O)(=O)N([C@@H](C)CO)C[C@H]1C | 0.747% |
| O=C(C[C@@H]1C[C@@H]2c3cc(NS(=O)(=O)c4ccc(F)cc4)ccc3O[C@@H]2[C@@H](CO)O1)NCc1ccncc1 | -3.62% |
| C[C@@H]1CN([C@@H](C)CO)C(=O)c2cccc(NC(=O)Nc3ccc(C(F)(F)F)cc3)c2O[C@@H]1CN(C)S(=O)(=O)c1ccc(F)cc1 | 28.4% |
| CCN1[C@@H]2c3ccc(C4=CCCC4)c(=O)n3C[C@@H]2[C@@H](CO)[C@@H]1C(=O)NCc1ccccn1 | 1.37% |
| Cc1ccc(S(=O)(=O)Nc2ccc3c(c2)C(=O)N([C@@H](C)CO)C[C@@H](C)[C@@H](CN(C)Cc2ccc(C(F)(F)F)cc2)OCCCC[C@@H](C)O3)cc1 | 54.9% |
| CO[C@H]1CN(C)C(=O)c2ccc(NC(=O)C3CC3)cc2OC[C@@H](C)N(Cc2ccc(F)cc2)C[C@@H]1C | 95.3% (active) |
| C[C@H](CO)N1C[C@H](C)[C@H](CN(C)C)Oc2c(NC(=O)C3CCOCC3)cccc2C1=O | -4.63% |
| COc1ccccc1C#Cc1ccc2c(c1)O[C@H](CN(C)Cc1cccnc1)[C@@H](C)CN([C@H](C)CO)S2(=O)=O | 3.3% |
| Cc1ccc(S(=O)(=O)Nc2ccc3c(c2)C(=O)N([C@H](C)CO)C[C@@H](C)[C@@H](CN(C)S(C)(=O)=O)OCCCC[C@@H](C)O3)cc1 | -3.44% |
| CO[C@@H]1CN(C)C(=O)c2cc(NC(=O)c3ccno3)ccc2OC[C@@H](C)N(S(C)(=O)=O)C[C@@H]1C | 0.04% |
| COc1cccc(S(=O)(=O)N2C[C@@H](O)COC[C@@H]3O[C@H](CC(=O)N4CCN(C)CC4)CC[C@H]32)c1 | 86.2% (active) |
| Cc1noc(C)c1S(=O)(=O)Nc1ccc2c(c1)CC(=O)N([C@H](C)CO)C[C@H](C)[C@H](CN(C)S(=O)(=O)c1cn(C)cn1)O2 | -4.65% |
| C/C=C/c1ccc2c(c1)O[C@@H](CN(C)S(=O)(=O)c1ccc(F)cc1)[C@@H](C)CN([C@H](C)CO)S2(=O)=O | 3% |
| C[C@@H]1CN([C@@H](C)CO)C(=O)Cc2cc(NS(=O)(=O)c3cccs3)ccc2O[C@@H]1CN(C)S(=O)(=O)c1ccc(F)cc1 | -1.3% |
| C[C@@H]1CN([C@@H](C)CO)S(=O)(=O)c2ccc(C#Cc3ccc(F)cc3)cc2O[C@@H]1CN(C)CC1CC1 | 0.211% |

Source: PubChem BioAssay AID651654 (Broad Institute, 2012)
